From ChEMBL document CHEMBL1154451, “Simple and efficient synthesis of novel glycosyl thiourea derivatives as potential antitumor agents” (Eur J Med Chem, 2008)

Legend:
[1] = Cytotoxicity against human PG cells after 48 hrs by MTT assay; type: functional, cell-based
Method in brief: (§1)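 Tumour cells seeded at 3–5 × 10⁴ cells/mL and cultured 24 h, then medium containing test compound at various concentrations added (plain medium for controls). Exposure 48 h, followed by MTT read-out with absorbance measured at 490 nm. EC50 values reported; compounds tested up to […].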

Bel-7402 = assay: Cytotoxicity against human Bel7402 cells after 48 hrs by MTT assay; type: functional, cell-based; conditions: Bel-7402, 48 h; method in brief: as §1

## Cc1cn([C@H]2C[C@H](N=[N+]=[N-])[C@@H](CO)O2)c(=O)[nH]c1=O [ZIDOVUDINE]
[1]
  EC50: 580 nM
Bel-7402
  EC50: 4620 nM
